Source: ChEMBL document CHEMBL1765010, “Reversible competitive α-ketoheterocycle inhibitors of fatty acid amide hydrolase containing additional conformational constraints in the acyl side chain: orally active, long-acting analgesics” (J Med Chem, 2011)
Active and inactive are the calls of the source. The rule behind the calls is not given here.

Experiments:
[1] = test system: Mus musculus; experiment: Inhibition of FAAH in C57Bl/6J mouse brain assessed as increase of anandamide level at 50 mg/kg, po; type: functional, organism-based; design: dose 50 mg/kg; details: TDE = time-dependent effect
Method in brief: (§1)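 Male C57Bl/6J mice (<6 months, 20–28 g) given a single oral dose as a PEG300 solution. Brains were homogenized in CHCl3:MeOH:Tris pH 8.0 containing deuterated internal standards. The organic extract was analysed by reverse-phase C18 LC–ESI triple-quadrupole MS for anandamide, PEA, OEA and 2-AG. Dose series (10, 25, 50 mg/kg) was sampled at 1 h; the 50 mg/kg time course ran to 9 h. Three mice per group in the i.p./p.o. comparison.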

[2] = test system: Mus musculus; experiment: Inhibition of FAAH in C57Bl/6J mouse brain assessed as increase of anandamide level at 25 to 50 mg/kg, po after 1 hr relative to control; type: functional; details: dose mg/kg 25-50
Method in brief: (§2)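 Male C57Bl/6J mice (<6 months, 20–28 g) given compound orally as a PEG300 solution at 10, 25 or 50 mg/kg, with 3 mice per group in the 50 mg/kg p.o. comparison; brains collected 1 h post-dose. Lipids extracted in CHCl3:MeOH:Tris pH 8.0 with deuterated internal standards, then measured by C18 LC-ESI-MS/MS relative to vehicle-treated mice.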

[3] = test system: Mus musculus; experiment: Inhibition of FAAH in po dosed C57Bl/6J mouse brain assessed as increase of anandamide level after 1 hr relative to control; type: functional, organism-based; method in brief: as §1
[4] = test system: Mus musculus; experiment: Inhibition of FAAH in C57Bl/6J mouse brain assessed as increase of 2-arachidonoylglycerol level at 30 mg/kg, ip after 1 hr relative to control; type: functional; details: route intraperitoneal
Method in brief: (§3)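 Male C57Bl/6J mice (<6 months, 20–28 g) dosed i.p. at 30 mg/kg in 18:1:1 saline:ethanol:emulphor emulsion; brains taken 1 h later. One mouse in the initial screen, 3 per group in the follow-up. Brain homogenized in CHCl3:MeOH:Tris pH 8.0 with deuterated lipid standards; organic extract quantified by reverse-phase C18 LC-ESI-MS/MS against vehicle controls.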

[5] = test system: Mus musculus; experiment: Inhibition of FAAH in C57Bl/6J mouse brain assessed as increase of anandamide level at 50 mg/kg, po after 1 hr relative to control; type: functional; method in brief: as §2
[6] = test system: Mus musculus; experiment: Inhibition of FAAH in C57Bl/6J mouse brain assessed as increase of N-palmitoyl ethanolamine level at 30 mg/kg, ip after 1 hr relative to control; type: functional; details: route intraperitoneal; method in brief: as §3
[7] = test system: Mus musculus; experiment: Inhibition of FAAH in po dosed C57Bl/6J mouse brain assessed as increase of 2-arachidonoylglycerol level after 1 hr relative to control; type: functional, organism-based; method in brief: as §1
[8] = test system: Mus musculus; experiment: Inhibition of FAAH in C57Bl/6J mouse brain assessed as increase of anandamide level at 10 to 50 mg/kg, po after 1.5 to 3 hrs; type: functional, organism-based
[9] = test system: Mus musculus; experiment: Inhibition of FAAH in C57Bl/6J mouse brain assessed as increase of 2-arachidonoylglycerol level at 50 mg/kg, po; type: functional, organism-based; design: dose 50 mg/kg; details: TDE = time-dependent effect; method in brief: as §1
[10] = test system: Mus musculus; experiment: Analgesic activity in C57BL/6 mouse chronic constriction injury model assessed as reversal of paws ipsilateral to CCI surgery at 50 mg/kg, po measured up to 9 hrs; type: functional, organism-based; design: dose 50 mg/kg
Method in brief: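 Male C57BL/6 mice with sciatic nerve chronic constriction injury (two silk ligatures, isoflurane anesthesia), tested from 10 days post-surgery after 2 days of apparatus habituation. Single oral dose in PEG300 or vehicle. Blinded observer tested ipsilateral and contralateral paws at 1, 3, 6 and 9 h: von Frey up-down method (0.16–6.0 g filaments, 5 stimuli each) and acetone-induced cold response. n = 9–10; mean ± SEM.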

[11] = test system: Mus musculus; experiment: Inhibition of FAAH in C57Bl/6J mouse brain assessed as increase of 2-arachidonoylglycerol level at 50 mg/kg, po after 1 hr relative to control; type: functional; method in brief: as §2
[12] = test system: Mus musculus; experiment: Inhibition of FAAH in C57Bl/6J mouse brain assessed as increase of N-palmitoyl ethanolamine level at 10 to 50 mg/kg, po after 1 hr relative to control; type: functional; details: dose mg/kg 10-50; method in brief: as §2
[13] = test system: Mus musculus; experiment: Inhibition of FAAH in C57Bl/6J mouse brain assessed as increase of anandamide level at 10 to 50 mg/kg, po after up to 9 hrs; type: functional, organism-based; method in brief: as §1
[14] = test system: Mus musculus; experiment: Inhibition of FAAH in C57Bl/6J mouse brain assessed as increase of N-palmitoyl ethanolamine level at 50 mg/kg, po; type: functional, organism-based; design: dose 50 mg/kg; details: TDE = time-dependent effect; method in brief: as §1
[15] = test system: Mus musculus; experiment: Inhibition of FAAH in C57Bl/6J mouse brain assessed as increase of anandamide level at 30 mg/kg, ip after 1 hr relative to control; type: functional; details: route intraperitoneal; method in brief: as §3

In the case of O=C(c1ncc(-c2ccccn2)o1)[C@H]1CCc2cc(Oc3ccccc3)ccc2C1, the Activity [1] is reported as “tde”, the “fold change (FC)” value [2] is reported as 12 and the Activity [3] is reported as “Dose-dependent effect”. The “fold change (FC)” value [4] was 0.9, the fold change (FC) [5] was 13 and the “fold change (FC)” value [6] was 7.2. For the same compound, the Activity [7] was “Dose-dependent effect”, the Activity [8] was “Active” and the Activity [9] was “tde”. For the same compound, the Activity [10] was “Active”, the “fold change (FC)” value [11] was 1.4 and the “fold change (FC)” value [12] was 5.5. For the same compound, the Activity [13] was “Active”, the Activity [14] was “tde” and the “fold change (FC)” value [15] was 5.1.
